Assays:
[1] = biological target: Muscarinic acetylcholine receptor; experiment: Determination of dissociation constant from antimuscarinic activity on isolated guinea pig ileum.; assay type: tissue-based, Cavia porcellus
Mus musculus = species on record: Mus musculus; experiment: Antimuscarinic activity on the intact mice.(Dose required to double the dose of oxotremorine inducing a predetermined tremor intensity.); assay type: functional
Outline: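 Male Swiss-Webster mice (24-32 g). Antagonist given i.p. at 200 µmol/kg to groups of ≥6 mice; 6 untreated controls. 20 min later, the i.v. oxotremorine ED50 was estimated by the up-and-down method, with intermittent spontaneous (grade 2) tremor as endpoint. Active compounds were tested at two further doses. The dose doubling the oxotremorine ED50 was found by linear regression of ED50 vs antagonist dose (including zero).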

[2] = biological target: Muscarinic acetylcholine receptor; experiment: Inhibition of [3H]N-methylscopolamine binding to muscarinic acetylcholine receptor of rat cerebral cortex.; assay type: tissue-based
Outline: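 Male Sprague-Dawley rat (200-300 g) cortex homogenized in 50 mM Na-K phosphate pH 7.4, spun 30000g, resuspended at 10 mg wet tissue/mL. Incubated with (-)-[3H]NMS 0.3 nM plus competitor for 30 min at 30 °C; filtration assay. IC50 from one-site nonlinear fit, converted to Ki by Cheng-Prusoff. Three experiments, each in triplicate.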

| SMILES | Kd [1] | Tremorolytic dose (Mus musculus) | Ki [2] |
| --- | --- | --- | --- |
| CC(=O)N(C)C(C#CCN1CCCC1)c1ccccc1 (stereo unspecified) | 620 nM | 17.4 µM/kg | 310 nM |
| O=C1CCCN1C(C#CCN1CCCC1)c1ccccc1 (stereo unspecified) | 200 nM | 8.93 µM/kg | 110 nM |
| O=C1C(c2ccccc2)CCN1CC#CCN1CCCC1 (stereo unspecified) | 11210 nM | >200 µM/kg | 6910 nM |
| CC(=O)N(C)C(C)C#CCN1CCCC1 (stereo unspecified) | – | 0.6 µM/kg | – |
| O=C1CCC(c2ccccc2)N1CC#CCN1CCCC1 (stereo unspecified) | 850 nM | 55.6 µM/kg | 540 nM |
| O=C1CC(c2ccccc2)CN1CC#CCN1CCCC1 (stereo unspecified) | 15220 nM | >200 µM/kg | 5770 nM |
| CC(=O)N(CC#CCN1CCCC1)Cc1ccccc1 | 5890 nM | 154 µM/kg | 1290 nM |
| CC(C#CCN1CCCC1)N1C(=O)CCC1=O (stereo unspecified) | – | 1.2 µM/kg | – |
| CC1CCC(=O)N1CC#CCN1CCCC1 (stereo unspecified) | – | 0.4 µM/kg | – |
| CC(C#CCN1CCCC1)N1CCCC1=O (stereo unspecified) | 91 nM | 0.5 µM/kg | – |
| O=C1CCCN1CC#CCN1CCC(c2ccccc2)C1 (stereo unspecified) | 8100 nM | 122 µM/kg | 2400 nM |
| O=C1CCC(=O)N1C(C#CCN1CCCC1)c1ccccc1 (stereo unspecified) | 100 nM | 7.29 µM/kg | 120 nM |
| CN(CC#CCN1CCCC1)C(=O)Cc1ccccc1 | 20500 nM | >200 µM/kg | 5200 nM |
| CN(C(=O)C(F)(F)F)C(C#CCN1CCCC1)c1ccccc1 (stereo unspecified) | 500 nM | 26.5 µM/kg | 230 nM |
| CN1[C@@H]2CC[C@H]1C[C@@H](OC(=O)C(CO)c1ccccc1)C2 (stereo partly specified) [ATROPINE] | – | 0.9 µM/kg | – |
